The structures appear in SMILES notation.

One data set has as its target Substance-P receptor (Homo sapiens, UniProt P25103). Description: Displacement of [125I]- substance P binding to human astrocytoma cells (NK1). The method, boiled down:
(§1)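 Radioligand displacement at NK1 or NK2 sites, with Ki values averaged over two to eight determinations.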
For orientation: Displacement assays read how much labelled ligand stays bound in the presence of the test substance.

A further data set addresses T1, Substance-K receptor (Homo sapiens, UniProt P21452).
T1 sequence (P21452 whole entry): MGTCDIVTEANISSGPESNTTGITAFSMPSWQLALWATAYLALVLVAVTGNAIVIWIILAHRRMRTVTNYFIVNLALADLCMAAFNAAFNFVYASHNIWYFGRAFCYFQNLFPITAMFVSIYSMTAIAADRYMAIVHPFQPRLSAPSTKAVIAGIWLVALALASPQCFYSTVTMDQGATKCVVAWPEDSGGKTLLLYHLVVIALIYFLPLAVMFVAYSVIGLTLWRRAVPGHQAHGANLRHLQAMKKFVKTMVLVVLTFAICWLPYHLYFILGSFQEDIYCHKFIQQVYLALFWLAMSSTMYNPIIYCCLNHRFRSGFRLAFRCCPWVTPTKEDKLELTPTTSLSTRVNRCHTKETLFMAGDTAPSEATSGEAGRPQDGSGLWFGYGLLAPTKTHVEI
Description: Displacement of [125I]-NKA substance P binding to human urinary bladder membrane protein (NK2). The method, boiled down:
as §1

The species entered for a further data set is Cavia porcellus. Description: substance P induced guinea pig ileum.
Data set [1] can be described thus: Functional antagonism by the ability to inhibit substance P induced 45 [Ca2+] efflux in human astrocytoma cells. The data set is classed as cell-based. The method, boiled down: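 Human astrocytoma cells stimulated with 3 nM substance P; the antagonist's inhibition of 45Ca2+ efflux was measured. Efflux seen without SP and antagonist was subtracted. Mean ± SEM from at least three experiments.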

Substance-P receptor, sequence (P25103 whole entry): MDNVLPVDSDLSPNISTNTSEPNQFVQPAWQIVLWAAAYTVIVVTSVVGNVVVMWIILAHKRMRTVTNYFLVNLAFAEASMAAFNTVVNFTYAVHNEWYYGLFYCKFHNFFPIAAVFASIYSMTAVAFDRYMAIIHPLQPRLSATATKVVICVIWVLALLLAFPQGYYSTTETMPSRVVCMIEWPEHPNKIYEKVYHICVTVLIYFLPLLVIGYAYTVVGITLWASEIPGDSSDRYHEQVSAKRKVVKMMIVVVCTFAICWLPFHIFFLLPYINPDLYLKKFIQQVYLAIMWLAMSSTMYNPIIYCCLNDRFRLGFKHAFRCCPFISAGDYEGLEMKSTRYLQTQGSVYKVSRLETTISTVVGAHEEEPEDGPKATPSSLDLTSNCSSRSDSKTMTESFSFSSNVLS

What is called Ki is the dissociation constant of the complex between target and ligand, obtained from inhibition or displacement. A low value points to higher affinity. Regarding `CC(C)[C@@H]1NC(=O)CNC(=O)[C@@H]2CCCN2C(=O)[C@@H](Cc2c[nH]c3ccccc23)NC(=O)CNC(=O)[C@H](Cc2ccc(OC(C)(C)C)cc2)NC(=O)CNC1=O`, the Ki on Substance-P receptor worked out at 48 µM; on Substance-K receptor, 27 µM.

For orientation: pA2 means a measure of antagonist potency on a negative log scale. Read a low pA2 as a weaker antagonist. As to `CC(C)=CCc1cc(C(O)C2NC(=O)CNC(=O)[C@H](C(C)C)NC(=O)CNC(=O)[C@@H]3CCCN3C(=O)[C@@H](Cc3c[nH]c4ccccc34)NC(=O)CNC2=O)ccc1O` (stereo partly drawn), the Ki on Substance-P receptor was 8 µM; at Substance-K receptor, 3.8 µM. Further, in the data set listed under Cavia porcellus, the pA2 worked out at 5.23.

For `CC(C)[C@@H]1NC(=O)CNC(=O)[C@@H]2CCCN2C(=O)[C@@H](Cc2c[nH]c3ccccc23)NC(=O)CNC(=O)C(C(O)c2ccc(O)cc2)NC(=O)CNC1=O` (stereo partly drawn), the Ki on Substance-P receptor and on Substance-K receptor was above 100 µM in each case.

Regarding `COc1ccc(C(O)C2NC(=O)CNC(=O)[C@H](C(C)C)NC(=O)CNC(=O)[C@@H]3CCCN3C(=O)[C@@H](Cc3c[nH]c4ccccc34)NC(=O)CNC2=O)cc1` (stereo partly drawn), the Ki is 18 µM on Substance-P receptor and 33 µM at Substance-K receptor.

Take `COc1ccc(CC2NC(=O)CNC(=O)[C@H](C(C)C)NC(=O)CNC(=O)[C@@H]3CCCN3C(=O)[C@@H](Cc3c[nH]c4ccccc34)NC(=O)CNC2=O)cc1` (stereo partly drawn): the Ki stood at 72 µM at Substance-P receptor and 73 µM at Substance-K receptor.

Broadly, the IC50 is the concentration that gives 50% inhibition. Low readings indicate greater potency in that assay, high ones weaker potency in that assay. For `COc1ccc(C(O)C2NC(=O)CNC(=O)[C@H](C(C)C)NC(=O)CNC(=O)[C@@H]3CCCN3C(=O)[C@@H](Cc3c[nH]c4ccccc34)NC(=O)CNC2=O)cc1CC=C(C)C` (stereo partly drawn), the figures for the inhibition constant (Ki) on Substance-P receptor and on Substance-K receptor were 0.12 µM and 1.6 µM, respectively. This molecule gave a 50% inhibitory concentration (IC50) in data set [1] of 0.43 µM.

Regarding `CC(C)[C@@H]1NC(=O)CNC(=O)[C@@H]2CCCN2C(=O)[C@@H](Cc2c[nH]c3ccccc23)NC(=O)CNC(=O)[C@H](Cc2ccc(O)cc2)NC(=O)CNC1=O`, the Ki on Substance-P receptor and at Substance-K receptor was above 100 µM throughout.

With `CC(C)[C@@H]1NC(=O)CNC(=O)[C@@H]2CCCN2C(=O)C(Cc2c[nH]c3ccccc23)NC(=O)CNC(=O)[C@H](Cc2ccc(OC(C)(C)C)cc2)NC(=O)CNC1=O` (single isomer, unassigned), the results for the inhibitory constant (Ki) at Substance-P receptor and on Substance-K receptor were 93 µM and 31 µM, respectively.

These data come from ChEMBL document CHEMBL1127833, “Structure determination, pharmacological evaluation, and structure-activity studies of a new cyclic peptide substance P antagonist containing the new amino acid 3-prenyl-beta-hydroxytyrosine, isolated from Aspergillus flavipes” (J Med Chem, 1994).
